# E-sel inducer – E-selectin induction in HUVECs, primary screen, imaging, HUVEC, immunofluorescence imaging, single point. activation, % at 7.58 µM. P16581. AID 686992, 2013. normalized: neutral wells 0, TNF-alpha wells 100. 260,000 tested, 0.37% active;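 active = mean E-selectin-positive cell signal at least 10% of the positive control, reached in at least 60% of replicates, without over 20% cell loss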
#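 Test system: HUVEC | Signal: Immunofluorescence imaging | Read-out: Percent E-selectin-positive cells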
# rRNA inh HTS – reduced GFP signal of wild-type E. coli, primary screen, bacterial rRNA inhibitor project, GFP/RFP fluorescence, OD600, single point; E. coli WT GFP vs humanized-ribosome RFP mutants, 24 h; stronger effect = lower value; DMSO median 0, no signal -100; GFP signal change (wild-type ribosome), % (no concentration beside the values); 350,000 tested, 1.6% active; AID 720706, 2013;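 active = significant combined selectivity score with lowered wild-type GFP, culture density cut under 30%, mutant RFP and density less affected; inactive = any of these conditions unmet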
# LGR2 inh – inhibitors of bursicon-induced LGR2 CRE-luciferase signal, primary screen, cell-based, HEK293, CRE-luciferase reporter, bursicon stimulation | bursicon-stimulated, 4 h | inhibition, % at 9.99 µM | 380,000 tested, 0.35% active | Drosophila bursicon receptor LGR2 (rickets);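 active = drop in luminescence signal, shown as inhibition above about 50% in the replicate tests, limit read from the data, passing the limit was not always enough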;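 note: agonist challenge used bursicon conditioned medium at about half maximal strength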
# EWS-Fli block – EWS/Fli-driven NR0B1 reporter inhibitors, primary screen, A673 cells, NR0B1 luciferase, luminescence, MLPCN library | viability-normalised | inhibition, % at 12.6 µM | 350,000 tested, 0.67% active | AID 651661, 2012;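 active = mean inhibition of at least 50% after viability correction, with every replicate also passing that limit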;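 note: firefly luciferase signal divided by Alamar Blue viability fluorescence both relative to DMSO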
# Numbers without * were called inactive; · = no result given. This is a sample that favours compounds with a hit; in the whole collection about 2.4% have one here.
SMILES,E-sel inducer,rRNA inh HTS,LGR2 inh,EWS-Fli block
COCC(=O)N1[C@@H](CO)[C@@H](c2ccccc2)C12CN(C(=O)c1cccnc1)C2,0,2,-5,-3
Cc1ccccc1C(=O)Nc1ccc(-c2nc3ccc(C(=O)c4ccccc4)cc3[nH]2)cc1,·,·,12,·
COC(=O)c1cc(NC(=O)c2cccc([N+](=O)[O-])c2C)ccc1Cl,0,-25*,-6,-8
NS(=O)(=O)c1ccc(NC(=O)Nc2ccc(Cl)cc2)cc1,·,-26*,18,-48
CC1CCc2c(sc3nc(C(C)(C)C)nc(N4CCN(C(=O)CCl)CC4)c23)C1 (stereo not given),·,-40,·,69*
Cc1ccc(NC(=O)CCC(=O)c2cccs2)nc1,-2,9,-51,-29
O=C(COC(=O)c1ccccc1Cl)NCCC1=CCCCC1,0,-21*,-97,4
Cc1ccc2nc(-c3ccc(NC(=O)COC(=O)c4cncc(Br)c4)cc3)sc2c1,·,-4,-5,-3
O=Nc1c(-c2c(O)[nH]c3cc(Br)ccc23)[nH]c2ccccc12,66*,-17,95*,-46
COc1ccc2c3c([nH]c2c1)[C@H](CO)N(Cc1ccc(F)cc1)CC31CN(C(=O)NC(C)C)C1,·,0,·,·
Cc1ccc(NC(=O)CNC(=O)c2ccc(OC(F)F)cc2)cc1S(=O)(=O)N1CCCCCC1,0,-23*,5,11
C[C@@H]1CCCCO[C@H](CN(C)Cc2ccc(C(=O)Nc3ccccc3N)cc2)[C@@H](C)CN([C@@H](C)CO)C(=O)c2cc(N(C)C)ccc2O1,·,-3,·,·
COc1ccc(CCN2C(=O)c3ccccc3C2c2nnnn2-c2c(C)cccc2C)cc1OC (stereo not given),2,-14,-2,-4
C=CCN(CC=C)C(=O)COn1nnc2ccc(S(=O)(=O)N3CCOCC3)cc21,·,7,2,9
CC(=O)OC(C=C(C)C)C/C(C)=C/COc1c2ccoc2cc2oc(=O)ccc12 (stereo not given),·,-21*,3,7
O=C(C[C@@H]1C=C[C@@H](NC(=O)c2ccncc2)[C@@H](CO)O1)Nc1ccc(-c2ccccc2)cc1,0,-4,18,·
Cc1ccccc1N1CCN(Cc2ccc(Br)o2)CC1,·,-27*,10,0
Cn1cnc(CCNC(=O)C[C@H]2CC[C@@H]3[C@H](COC[C@H](O)CN3C(=O)Nc3ccc(Cl)cc3)O2)c1,0,-21*,-13,-39
C=C1C(=O)O[C@H]2C[C@H]1[C@@H](OC(C)=O)C/C(C)=C/CC/C(C)=C\CC[C@]2(C)O,·,·,·,56*
CCOC(=O)/C(=N\Nc1ccccc1[N+](=O)[O-])c1csc(N)n1,·,-27*,6,-10
CCC(=O)N[C@@H]1C=C[C@H](CC(=O)NCC2CCCCC2)O[C@H]1CO,0,0,11,0
COc1cc2sc(-c3ccccc3OC)c(-c3ccc(O)cc3)c2cc1OC,1,-5,-6,-2
CC(=O)N[C@@H]1CC[C@H](CCNC(=O)C2CC2)O[C@@H]1CO,0,2,7,-2
O=C(c1cc(COc2ccc(F)cc2F)on1)N1CCCC(c2ccccc2)C1 (stereo not given),·,-22*,·,-36
COc1ccc2c(c1)c(C(C)=O)c(C)n2-c1ccccc1OC,-3,-36*,5,0
SMILES,E-sel inducer,rRNA inh HTS,LGR2 inh,EWS-Fli block
O=C(Nc1ccc2c(c1)CCC2)c1cccc(OC(F)F)c1,0,-24*,-91,-102
Cc1ccc(-n2nc(C)c(Sc3ccccc3[N+](=O)[O-])c2N)cc1,·,-42*,-21,6
CC(=O)N1CCC(=NNc2nc3ccccc3[nH]2)CC1,·,-18*,0,-4
CCCN(C)C[C@@H]1OCCCC[C@@H](C)Oc2ccc(NS(=O)(=O)c3cn(C)cn3)cc2C(=O)N([C@@H](C)CO)C[C@@H]1C,0,3,-14,3
Cc1[nH]c2ccc(-c3n[nH]c(=S)n3C)cc2c1C,·,-16*,-2,-10
COc1ccc(S(=O)(=O)NCc2ccco2)c2ccccc12,·,-26*,-20,-4

# Screens deposited in PubChem BioAssay by Broad Institute.
